# Results published in PubChem BioAssay AID2545 (The Scripps Research Institute Molecular Screening Center, 2010).
# Activity calls are given as the source filed them.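 How the source made its calls: active means inhibition at or above 75%; inactive means inhibition below 75%.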
# Molecular target: NADPH oxidase 1 (Homo sapiens) (UniProt Q9Y5S8)
# Assay: reconstituted NOX1 ROS output inhibition – cell-based, HEK/293, percent inhibition, luminescence, orthogonal assay for NOX1 inhibitor project, late-stage follow-up (AID 2545)
# Details: NOX1-transfected HEK293, luminol ROS chemiluminescence; at 100 µM; hits give high values
# Summary of the method: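 System: HEK293 cells transiently coexpressing Myc-tagged Nox1, NoxO1, NoxA1, constitutively active Rac1 Q61L; Doses: single nominal concentration of 100 µM per compound; Times: compounds added 16 h post-transfection, 2 h before luminol/peroxidase; Signal: luminol chemiluminescence of intracellular ROS; Measure: percent inhibition of NOX1-driven ROS luminescence signal; Replication: single well per compound.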
# Sequence of NADPH oxidase 1 (Homo sapiens) (Q9Y5S8 whole entry, looked up): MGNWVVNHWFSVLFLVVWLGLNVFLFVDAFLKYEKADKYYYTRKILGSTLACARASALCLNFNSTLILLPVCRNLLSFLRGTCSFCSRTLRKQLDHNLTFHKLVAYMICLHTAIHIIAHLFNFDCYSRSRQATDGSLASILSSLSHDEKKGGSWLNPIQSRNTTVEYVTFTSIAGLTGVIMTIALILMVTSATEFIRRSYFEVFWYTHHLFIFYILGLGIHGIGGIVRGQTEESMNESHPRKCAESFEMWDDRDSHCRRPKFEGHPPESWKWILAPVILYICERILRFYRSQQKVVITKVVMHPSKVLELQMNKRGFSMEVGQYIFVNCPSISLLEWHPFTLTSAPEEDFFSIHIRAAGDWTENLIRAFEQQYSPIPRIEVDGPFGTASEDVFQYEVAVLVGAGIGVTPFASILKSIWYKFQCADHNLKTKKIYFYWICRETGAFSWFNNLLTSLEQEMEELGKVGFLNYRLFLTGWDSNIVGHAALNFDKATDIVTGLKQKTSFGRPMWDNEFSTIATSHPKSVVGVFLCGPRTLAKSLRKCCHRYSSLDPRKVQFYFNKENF
row,Compound,inhibition
1,O=c1c(Cl)c2oc3ccccc3nc-2c2ccccc12,52% (inactive)
2,Cc1cc(Cl)ccc1NC(=S)NNC(=S)Nc1ccc(F)cc1,99.9%
3,FC(F)(F)c1ccc2c(c1)Nc1ccccc1S2,107%
4,c1ccc2c(c1)Nc1nc3ccccc3nc1N2,79.5%
5,O=C(Oc1ccccc1N1CCOCC1)c1cccs1,40.4% (inactive)
6,Cc1cc(C(=O)NNc2cc(Cl)ccc2Cl)no1,-23.5% (inactive)
7,Nc1nc(NCc2ccccc2OC(F)(F)F)n[nH]1,26.1% (inactive)
8,Cc1cc(Br)c(NC(=S)NNc2ccccc2)c(Br)c1,5.12% (inactive)
9,Cc1cc(S(=O)(=O)NNc2ncnc3c2cnn3C)c(C)cc1Cl,-0.65% (inactive)
10,COc1ccc(OC(=O)c2ccc3ncccc3c2)cc1,-50.4% (inactive)
11,COc1cc2ncnc(NNC(=O)c3cccs3)c2cc1OC,46.4% (inactive)
12,Cc1nc(C(F)(F)F)c(C(=O)NNc2ncc(C(F)(F)F)cc2Cl)s1,49.4% (inactive)
13,O=c1[nH]nc(N2CCSCC2)[nH]1,-55.4% (inactive)
14,COc1cccc(NC(=S)NNC(=S)NC2CC3CCC2C3)c1 (stereo unspecified),106%
15,Nc1nc(NCc2c(Cl)cccc2Oc2ccccc2)n[nH]1,2.15% (inactive)
16,CC(=O)Oc1ccc(OC(C)=O)c2c1[C@@H]1C=C[C@H]2CC1,1.35% (inactive)
17,Cc1noc(C)c1C(=O)Nc1ccc(N2CCOCC2)nc1N1CCOCC1,-55.4% (inactive)
18,Nc1nc(Nc2ccccc2)n[nH]1,-15.1% (inactive)
19,NS(=O)(=O)c1ccc(NNC(=O)c2c(F)cccc2Cl)cc1,-10.4% (inactive)
20,CC(C)C(=O)NNc1nc2c(c(=O)n(C)c(=O)n2C)n1Cc1ccc(Cl)cc1,-18.6% (inactive)
21,COc1cccc(NC(=S)NNc2ccc([N+](=O)[O-])cc2)c1,-84% (inactive)

row,Compound,inhibition
1,O=C(NNc1c([N+](=O)[O-])cc(C(F)(F)F)cc1[N+](=O)[O-])c1ccccc1-n1cccc1,54.6% (inactive)
2,COc1cc(-c2nc(-c3ccccc3)c(-c3ccccc3)[nH]2)ccc1O,108%
3,CCOC(=O)C1=C(Nc2ccc(OC(C)=O)cc2)C(=O)N(C(C)(C)C)C1,2.42% (inactive)
4,COc1ccc(N(C)CC(=O)O)c(C(=O)O)c1,-18.5% (inactive)
5,O=C(Oc1ccccc1N1CCCCC1)c1sc2ccccc2c1Cl,57.6% (inactive)
6,CN(C)c1ccc(/C=N/Nc2c(Cl)cncc2Cl)cc1,100%
7,CN(C)c1ccc(NC(=O)Nc2ccc(OCc3ccccc3)cc2)cc1,121%
8,CC1(C)CC(Nc2ccc(Nc3ccccc3)cc2)CC(C)(C)N1,104%
9,Cn1nc(-c2ccccc2)c(O)c(N=Nc2ccccc2)c1=O,-55.7% (inactive)
10,O=c1[nH]c2ccsc2c(=O)n1CCO,-0.39% (inactive)
11,Cn1cnc(S(=O)(=O)Nc2ccc(N3CCCCC3)cc2)c1,58.9% (inactive)
12,COCCCNC(=S)NNC(=S)Nc1ccccc1,9.5% (inactive)
13,O=C(NNc1c([N+](=O)[O-])cc(C(F)(F)F)cc1[N+](=O)[O-])c1ccco1,5.79% (inactive)
14,COc1ccccc1NNC(=O)c1cc(C(C)(C)C)nn1Cc1ccccc1,63.6% (inactive)
15,ON/C=N/c1nnc(C(F)(F)F)s1,1.45% (inactive)
16,S=C(NNc1nccc(-c2cccnc2)n1)Nc1ccccc1,-62.4% (inactive)
17,CC(C)(C)c1csc(NNC(=O)c2ccc(Cl)cc2)n1,-43.1% (inactive)
18,COc1ccc(Cl)cc1NC(=O)Nc1ccc(N(C)C)cc1,100%
19,Nc1nc(NCc2ccccn2)n[nH]1,24.8% (inactive)
20,O=C(N/N=C/c1ccc(O)cc1)N/N=C/c1ccc(O)cc1,83.4%
